The text below walks through data of ChEMBL document CHEMBL1146690, “Design and synthesis of aminopropyl tetrahydroindole-based indolin-2-ones as selective and potent inhibitors of Src and Yes tyrosine kinase” (Bioorg Med Chem Lett, 2004).

Proto-oncogene tyrosine-protein kinase Src, sequence (P12931 2-536 limits assumed): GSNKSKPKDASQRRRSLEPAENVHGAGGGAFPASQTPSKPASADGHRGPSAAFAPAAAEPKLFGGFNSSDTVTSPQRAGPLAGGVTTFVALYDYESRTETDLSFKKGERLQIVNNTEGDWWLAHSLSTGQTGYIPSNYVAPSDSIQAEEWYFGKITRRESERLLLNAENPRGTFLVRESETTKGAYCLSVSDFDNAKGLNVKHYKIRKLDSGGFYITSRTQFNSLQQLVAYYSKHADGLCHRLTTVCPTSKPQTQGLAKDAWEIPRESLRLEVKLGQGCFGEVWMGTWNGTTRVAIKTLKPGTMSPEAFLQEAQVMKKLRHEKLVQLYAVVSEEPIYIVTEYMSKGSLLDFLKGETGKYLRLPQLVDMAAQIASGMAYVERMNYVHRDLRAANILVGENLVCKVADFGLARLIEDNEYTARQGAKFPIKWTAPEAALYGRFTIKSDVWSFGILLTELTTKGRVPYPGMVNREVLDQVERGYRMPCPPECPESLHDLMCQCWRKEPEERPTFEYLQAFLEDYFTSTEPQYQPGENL

This experiment has as its target Proto-oncogene tyrosine-protein kinase Src (Homo sapiens, UniProt P12931). The experiment can be described thus: Inhibitory activity against Src protein tyrosine kinase. The method in brief:
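Enzymatic kinase inhibition run by previously reported methods. Each IC50 came from at least two separate tests with deviation under 20%, and the mean is reported.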
With `CNS(=O)(=O)c1ccc2c(c1)/C(=C/c1[nH]c3c(c1CCCN1CCNCC1)CCCC3)C(=O)N2`, the IC50 (commonly the concentration needed to halve the response being measured) amounted to 200 nM.

Regarding `CCS(=O)(=O)c1ccc2c(c1)/C(=C/c1[nH]c3c(c1CCC(=O)N1CCN(C)CC1)CCCC3)C(=O)N2`, the concentration for half-maximal inhibition (IC50) came to 500 nM.

Regarding `CCS(=O)(=O)c1ccc2c(c1)/C(=C/c1[nH]c3c(c1CCCN1CCN(C(=O)CO)CC1)CCCC3)C(=O)N2`, the IC50 is 220 nM.

`CN(C)CCCc1c(/C=C2\C(=O)Nc3ccc(-c4ccccc4)cc32)[nH]c2c1CCCC2` displayed an IC50 of 2300 nM.

`CC(C)S(=O)(=O)c1ccc2c(c1)/C(=C/c1[nH]c3c(c1CCCN(C)C)CCCC3)C(=O)N2`: the IC50 amounted to 230 nM.

Regarding `CN(C)CCCc1c(/C=C2\C(=O)Nc3ccc(S(=O)(=O)NCCO)cc32)[nH]c2c1CCCC2`, the IC50 worked out at 240 nM.

On to `CN(C)CCCc1c(/C=C2\C(=O)Nc3ccc(S(=O)(=O)NCc4ccc(F)cc4)cc32)[nH]c2c1CCCC2`, for which the midpoint of inhibition, the IC50, lay at 1200 nM.

`CN(C)CCCc1c(/C=C2\C(=O)Nc3ccc(S(C)(=O)=O)cc32)[nH]c2c1CCCC2` returned an IC50 of 300 nM. This IC50 is about 4-fold lower than that of the compound before.

`CC(C)NS(=O)(=O)c1ccc2c(c1)/C(=C/c1[nH]c3c(c1CCCN(C)C)CCCC3)C(=O)N2`: half-maximal inhibition (IC50) required 230 nM. The IC50 values of the last two compounds are within 1.5-fold of each other.

`CNS(=O)(=O)c1ccc2c(c1)/C(=C/c1[nH]c3c(c1CCC(=O)N1CCN(C)CC1)CCCC3)C(=O)N2` showed an IC50 of 300 nM.

`CN(C)CCCc1c(/C=C2\C(=O)Nc3ccc(S(N)(=O)=O)cc32)[nH]c2c1CCCC2` gave an IC50 of 600 nM.

As for `CNS(=O)(=O)c1ccc2c(c1)/C(=C/c1[nH]c3c(c1CCCN1CCN(C(C)=O)CC1)CCCC3)C(=O)N2`, inhibition was half-maximal at 300 nM (IC50).

In turn, `CNS(=O)(=O)c1ccc2c(c1)/C(=C/c1[nH]c3ccccc3c1CCCN(C)C)C(=O)N2` returned an IC50 of 200 nM. Compared with the last compound, the IC50 is about 1.5-fold lower.

`CCS(=O)(=O)c1ccc2c(c1)/C(=C/c1[nH]c3c(c1CCCN1CCOCC1)CCCC3)C(=O)N2` registered an IC50 of 150 nM.

The compound `CN(C)CCCc1c(/C=C2\C(=O)Nc3ccc(F)cc32)[nH]c2c1CCCC2` displayed an IC50 of 500 nM.

As for `CN(C)CCCc1c(/C=C2\C(=O)Nc3ccc(S(=O)(=O)N(C)C)cc32)[nH]c2c1CCCC2`, the IC50 was determined as 2600 nM. Against the preceding compound, the IC50 is about 5.2-fold higher.

Consider `CNS(=O)(=O)c1ccc2c(c1)/C(=C/c1[nH]c(C)c(C)c1CCCN(C)C)C(=O)N2`, for which the IC50 stood at 1000 nM.

`CNS(=O)(=O)c1ccc2c(c1)/C(=C/c1cc3c([nH]1)CCCC3)C(=O)N2` had an IC50 of 2100 nM.

The compound `CCS(=O)(=O)c1ccc2c(c1)/C(=C/c1cc3c([nH]1)CCCC3)C(=O)N2` showed an IC50 of 700 nM. Compared with the last compound, the IC50 is about 3-fold lower.

In the case of `CN(C)CCCc1c(/C=C2\C(=O)Nc3ccccc32)[nH]c2c1CCCC2`, the midpoint of inhibition, the IC50, lay at 3300 nM.

On to `CCOC(=O)N1CCN(CCCc2c(/C=C3\C(=O)Nc4ccc(S(=O)(=O)NC)cc43)[nH]c3c2CCCC3)CC1`, for which the IC50 is 300 nM.

`CCC(=O)N1CCN(CCCc2c(/C=C3\C(=O)Nc4ccc(S(=O)(=O)CC)cc43)[nH]c3c2CCCC3)CC1`: it took 800 nM to reach half-maximal inhibition (IC50).

Compound `CCS(=O)(=O)Cc1ccc2c(c1)/C(=C/c1[nH]c3c(c1CCCN(C)C)CCCC3)C(=O)N2` had an IC50 of 10000 nM. Compared with the last compound, the IC50 is about 12-fold higher.
